# Laboratory results reported in paper PMC8251575 (Diabetes, Obesity & Metabolism, 2021).
# Tests used:
# [1] = Oral semaglutide pharmacokinetics in plasma; format: in vivo, human; conditions: median (min, max)
# Summary of the method: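 Adults with type 2 diabetes on diet/exercise and/or metformin took once-daily oral tablets in a crossover trial: 3 mg weeks 0–4, 7 mg weeks 4–8, 14 mg weeks 8–12. Plasma was sampled at weeks 4, 8 and 12 after the last dose of each strength.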
# [2] = tested on: subjects with type 2 diabetes; experiment: Safety: treatment-emergent adverse events and hypoglycaemic episodes; format: in vivo, human; conditions: during oral semaglutide treatment
# Summary of the method: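 This was a 12-week crossover versus placebo in adults aged 18–75 with type 2 diabetes (HbA1c 6.0%–9.0%, BMI 20–38 kg/m²), with a 5–9-week wash-out between periods. Treatment-emergent AEs and hypoglycaemic episodes were counted from first dose to end of follow-up. Hypoglycaemia was defined as plasma glucose ≤3.9 mmol/L, or >3.9 mmol/L with symptoms. The population was the safety analysis set: all subjects given at least one dose.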
compound,measurement,setting,value
CC[C@H](C)[C@H](NC(=O)[C@H](Cc1ccccc1)NC(=O)[C@H](CCC(=O)O)NC(=O)[C@H](CCCCNC(=O)COCCOCCNC(=O)COCCOCCNC(=O)CC[C@H](NC(=O)CCCCCCCCCCCCCCCCC(=O)O)C(=O)O)NC(=O)[C@H](C)NC(=O)[C@H](C)NC(=O)[C@H](CCC(N)=O)NC(=O)CNC(=O)[C@H](CCC(=O)O)NC(=O)[C@H](CC(C)C)NC(=O)[C@H](Cc1ccc(O)cc1)NC(=O)[C@H](CO)NC(=O)[C@H](CO)NC(=O)[C@@H](NC(=O)[C@H](CC(=O)O)NC(=O)[C@H](CO)NC(=O)[C@@H](NC(=O)[C@H](Cc1ccccc1)NC(=O)[C@@H](NC(=O)CNC(=O)[C@H](CCC(=O)O)NC(=O)C(C)(C)NC(=O)[C@@H](N)Cc1cnc[nH]1)[C@@H](C)O)[C@@H](C)O)C(C)C)C(=O)N[C@@H](C)C(=O)N[C@@H](Cc1c[nH]c2ccccc12)C(=O)N[C@@H](CC(C)C)C(=O)N[C@H](C(=O)N[C@@H](CCCNC(=N)N)C(=O)NCC(=O)N[C@@H](CCCNC(=N)N)C(=O)NCC(=O)O)C(C)C [Oral semaglutide],Semaglutide tmax,"[1]; 3 mg once daily, week 4, n = 15",1 h
same,Semaglutide tmax,"[1]; 7 mg once daily, week 8, n = 13",1 h
same,Semaglutide tmax,"[1]; 14 mg once daily, week 12, n = 13",1 h
same,"Deaths, n (subjects)",[2]; N = 15,no deaths
same,"Any AE, % of subjects",[2]; safety analysis set N = 15,93.3%
